In experiment [1] the target is T1, Alpha-2A adrenergic receptor (Homo sapiens, UniProt P08913).
T1 sequence (P08913 whole entry): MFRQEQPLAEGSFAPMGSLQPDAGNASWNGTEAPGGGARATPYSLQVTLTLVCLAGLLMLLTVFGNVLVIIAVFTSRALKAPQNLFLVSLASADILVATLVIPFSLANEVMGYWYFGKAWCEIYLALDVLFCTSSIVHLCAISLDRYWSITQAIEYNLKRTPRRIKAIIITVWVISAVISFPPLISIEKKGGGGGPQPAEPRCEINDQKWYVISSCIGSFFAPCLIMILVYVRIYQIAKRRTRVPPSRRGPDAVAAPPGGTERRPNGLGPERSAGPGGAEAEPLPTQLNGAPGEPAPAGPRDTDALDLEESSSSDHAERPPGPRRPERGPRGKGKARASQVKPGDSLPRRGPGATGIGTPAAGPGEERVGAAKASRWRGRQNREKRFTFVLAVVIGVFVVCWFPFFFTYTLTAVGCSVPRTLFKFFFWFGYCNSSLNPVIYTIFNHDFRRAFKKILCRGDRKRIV
Kind of experiment: In vitro binding affinity towards human alpha-2A adrenergic receptor using [3H]rauwolscine.

For experiment [2], the target named is Sodium-dependent serotonin transporter (Rattus norvegicus) (UniProt P31652). Put plainly: In vivo effective dose required to inhibit p-chloroamphetamine induced excitation in rats upon subcutaneous administration. The experiment is classed as functional, organism-based. In short, it runs like this: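 Overnight-starved male Wistar rats (200–250 g) given test compound or solvent sc 1 h before p-chloroamphetamine (5 mg/10 mL/kg, sc). Excitation scored over a 15-min interval starting 45 min after pCA. A score <2 was the all-or-nothing criterion for inhibition (1.0% false positives, n>200). ED50 in mg/kg.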

Experiment [3] concerns the target T2, Alpha-2C adrenergic receptor (Homo sapiens, UniProt P18825).
T2 sequence (P18825 whole entry): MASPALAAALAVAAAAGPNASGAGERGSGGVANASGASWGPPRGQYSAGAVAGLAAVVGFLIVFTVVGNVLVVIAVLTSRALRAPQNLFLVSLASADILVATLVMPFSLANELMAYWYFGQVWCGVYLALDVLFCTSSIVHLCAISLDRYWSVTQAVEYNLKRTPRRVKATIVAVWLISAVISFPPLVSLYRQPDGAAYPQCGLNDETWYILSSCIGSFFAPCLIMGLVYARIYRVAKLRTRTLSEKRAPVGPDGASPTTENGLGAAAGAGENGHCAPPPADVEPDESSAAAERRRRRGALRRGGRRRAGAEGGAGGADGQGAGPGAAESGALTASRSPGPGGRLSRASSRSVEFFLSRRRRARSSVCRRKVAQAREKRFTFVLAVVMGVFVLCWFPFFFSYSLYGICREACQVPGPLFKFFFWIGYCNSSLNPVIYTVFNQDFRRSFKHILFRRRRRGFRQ
Put plainly: In vitro binding affinity towards human adrenergic alpha-2C adrenergic receptor using [3H]rauwolscine.

Experiment [4] has as its target T3, Alpha-2B adrenergic receptor (Homo sapiens, UniProt P18089).
T3 sequence (P18089 whole entry): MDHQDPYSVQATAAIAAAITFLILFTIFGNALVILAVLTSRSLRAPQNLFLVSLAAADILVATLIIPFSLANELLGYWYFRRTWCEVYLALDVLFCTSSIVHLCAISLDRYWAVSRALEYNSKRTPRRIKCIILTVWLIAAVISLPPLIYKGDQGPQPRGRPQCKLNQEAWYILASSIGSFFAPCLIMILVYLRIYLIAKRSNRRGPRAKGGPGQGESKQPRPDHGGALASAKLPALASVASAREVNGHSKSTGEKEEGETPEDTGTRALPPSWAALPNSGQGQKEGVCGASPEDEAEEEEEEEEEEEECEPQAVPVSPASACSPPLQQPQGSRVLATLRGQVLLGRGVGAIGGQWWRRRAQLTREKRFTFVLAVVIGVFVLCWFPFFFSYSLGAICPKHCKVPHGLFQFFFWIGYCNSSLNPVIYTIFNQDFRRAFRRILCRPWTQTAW
Put plainly: In vitro binding affinity towards human alpha-2B adrenergic receptor using [3H]rauwolscine.

In experiment [5] the target is Adrenergic receptor alpha-2 (Rattus norvegicus) (UniProt P22086+P19328+P22909). Put plainly: In vivo effective dose required to inhibit xylazine-induced loss of righting in rats upon subcutaneous administration. The experiment is classed as functional, organism-based.

The Ki is a dissociation constant, usually derived from enzyme kinetics or from competition with a known ligand. High values mean lower affinity, low ones higher affinity. In general, ED50 refers to the dose that gives a 50% effect, or the effect in half of the subjects. The low end stands for an effect at a small dose, the high end for a need for a large dose.

Sequence of Sodium-dependent serotonin transporter (Rattus norvegicus) (P31652 whole entry): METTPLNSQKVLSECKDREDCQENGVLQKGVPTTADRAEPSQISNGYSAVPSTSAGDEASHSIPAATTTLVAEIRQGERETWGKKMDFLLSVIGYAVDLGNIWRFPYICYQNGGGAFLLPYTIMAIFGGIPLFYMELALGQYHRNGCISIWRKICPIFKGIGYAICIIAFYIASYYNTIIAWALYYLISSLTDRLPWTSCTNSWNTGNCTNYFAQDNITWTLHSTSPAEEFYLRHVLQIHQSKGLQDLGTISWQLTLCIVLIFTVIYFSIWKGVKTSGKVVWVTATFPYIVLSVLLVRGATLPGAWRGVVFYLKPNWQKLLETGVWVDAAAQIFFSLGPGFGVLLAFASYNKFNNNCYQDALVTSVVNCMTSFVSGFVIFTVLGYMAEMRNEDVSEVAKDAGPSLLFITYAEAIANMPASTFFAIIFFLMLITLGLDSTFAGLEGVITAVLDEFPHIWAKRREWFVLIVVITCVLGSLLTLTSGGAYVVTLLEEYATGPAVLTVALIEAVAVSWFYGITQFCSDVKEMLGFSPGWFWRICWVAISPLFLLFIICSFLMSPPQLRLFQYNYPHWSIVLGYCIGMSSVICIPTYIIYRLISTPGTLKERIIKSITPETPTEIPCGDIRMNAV

Turning to `COc1cc2c(cc1OC)C1=NOC(CN3CCN(CC4=Cc5ccccc5C4)CC3)C1CO2` (stereo not given), the inhibition constant (Ki) in experiment [1] worked out at 22 nM; in experiment [3] it was 4.7 nM; in experiment [4], 315 nM. In addition, the median effective dose (ED50) in experiment [2] was determined as 0.32 mg/kg; in experiment [5], 10 mg/kg.

Values taken from ChEMBL document CHEMBL1136157, “Synthesis of 3a,4-dihydro-3H-[1]benzopyrano[4,3-c]isoxazoles, displaying combined 5-HT uptake inhibiting and alpha(2)-adrenoceptor antagonistic activities: a novel series of potential antidepressants” (Bioorg Med Chem Lett, 2003).
